Reference: ChEMBL document CHEMBL3046326, “Screening of dialkoxybenzenes and disubstituted cyclopentene derivatives against the cabbage looper, Trichoplusia ni, for the discovery of new feeding and oviposition deterrents” (J Agric Food Chem, 2007)

Key:
Trichoplusia ni [1] = assay: Feeding deterrent activity against freshly molted third-instar larval stage of Trichoplusia ni (cabbage looper), Trichoplusia ni at 50 ug/cm'2 after 3 to 5 hr by leaf disk choice bioassay; format: functional
Method in brief: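 Leaf disk choice with freshly molted third instar larvae starved 4–5 h. One disk was painted on each side with 10 µL solution giving 50 µg/cm², the other with carrier solvent. Twenty-five larvae per treatment, stopped at ~50% control disk consumption (3–5 h). Deterrence = [(C − T)/(C + T)] × 100 from consumed areas; mean ± SE, Tukey's test p < 0.05.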

Trichoplusia ni [2] = assay: Oviposition deterrent activity against adult female Trichoplusia ni (cabbage looper) moths introduced along with male moths into oviposition cage containing compound pretreated cabbage leaves assessed as eggs laying on the leaf disks at 0.25% after 48 hr by oviposition choice bioassay; format: functional
Method in brief: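 Choice test with moths from larvae reared on normal diet from neonate to pupation. Pupae were sexed and held separately until emergence. Cabbage leaves were treated with test substance at 0.25% or left as control, and eggs per leaf were counted after 48 h. ODI = [(C − T)/(C + T)] × 100 from egg numbers on control and treated leaves.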

Trichoplusia ni [3] = assay: Feeding deterrent activity against freshly molted third-instar larval stage of Trichoplusia ni (cabbage looper) after 3 to 5 hr by leaf disk choice bioassay; format: functional, organism-based
Method in brief: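 Choice test: freshly molted third instar larvae, starved 4–5 h, offered two leaf disks, one painted on each side with 10 µL test solution and one with carrier solvent only. Twenty-five larvae per treatment. Ended when ~50% of the control disk was eaten (normally 3–5 h). Consumed areas measured. DC50 derived by linear regression of at least four concentrations (3.12–25 µg/cm²).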

Trichoplusia ni [4] = assay: Toxicity against third-instar larval stage of Trichoplusia ni (cabbage looper) assessed as mortality at 0.25% measured after 24 hr by contact toxicity bioassay; format: functional
Method in brief: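 Third-instar larvae were sprayed directly with test solution at 0.25% in filter-paper-lined Petri dishes. They were then moved to dishes holding a small piece of artificial diet. Mortality was scored 24 h after spraying. The test applied only to compounds giving >50% feeding deterrence at 50 µg/cm².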

| SMILES | Activity (Trichoplusia ni [1]) [%] | Activity (Trichoplusia ni [2]) [%] | DC50 (Trichoplusia ni [3]) [microg/cm2] | mortality (Trichoplusia ni [4]) [%] |
| --- | --- | --- | --- | --- |
| CCCOc1ccccc1OCCC(C)C | 66.9 | 29.4 | 32.5 | 10 |
| CCCCCCCCCO[C@H]1C=CC[C@H]1CCOCCC(C)C (racemic) | 22 | – | – | – |
| CCCCCCCCCO[C@H]1C=CC[C@H]1CCO (racemic) | 45.2 | – | – | – |
| CCCCO[C@H]1C=CC[C@H]1CCO (racemic) | 41.6 | – | – | – |
| OCC[C@@H]1CC=C[C@@H]1O (racemic) | 36.6 | – | – | – |
| CCCOCC[C@@H]1CC=C[C@@H]1OCCC (racemic) | 66.7 | 41.8 | 32.6 | 37.5 |
| CCCCOCC[C@@H]1CC=C[C@@H]1OCCCC (racemic) | 76 | 29.5 | 29.2 | 30 |
| CC(C)CCOCC[C@@H]1CC=C[C@@H]1OCCC(C)C (racemic) | 58.6 | 47 | 34.4 | 44.8 |
| COCC[C@@H]1CC=C[C@@H]1OC (racemic) | -17.6 | – | – | – |
| CCOCC[C@@H]1CC=C[C@@H]1OCC (racemic) | -17.8 | – | – | – |
| C=CCOc1ccccc1OCC=C [1,2-DIALLYLOXYBENZENE] | 70.4 | 15 | 22.4 | 20 |
| CCCCOc1ccccc1OCCCC [1,2-DIBUTOXYBENZENE] | 56.4 | 19.6 | 43.8 | 10 |
| CCOc1ccccc1OCC [1,2-DIETHOXYBENZENE] | -2.1 | – | – | – |
| CC(C)CCOc1ccccc1OCCC(C)C [1,2-DIISOPENTOXYBENZENE] | 69.9 | 11.5 | 19.6 | 40 |
| COc1ccccc1OC [1,2-DIMETHOXYBENZENE] | 26 | – | – | – |
| CCCOc1ccccc1OCCC [1,2-DIPROPOXYBENZENE] | 26.2 | – | – | – |
| CCOc1cccc(OCC)c1 [1,3-DIETHOXYBENZENE] | 89.4 | 3.4 | 28.7 | 36.7 |
| CC(C)CCOc1cccc(OCCC(C)C)c1 [1,3-DIISOPENTOXYBENZENE] | -12.2 | – | – | – |
| COc1cccc(OC)c1 [1,3-DIMETHOXYBENZENE] | 20.4 | – | – | – |
| CCCOc1cccc(OCCC)c1 [1,3-DIPROPOXYBENZENE] | 96.9 | 33 | 26.8 | 76.7 |
| C=CCOc1ccc(OCC=C)cc1 [1,4-DIALLYLOXYBENZENE] | 96.9 | 14.1 | 23.9 | 16 |

| SMILES | Activity (Trichoplusia ni [1]) [%] | Activity (Trichoplusia ni [2]) [%] | DC50 (Trichoplusia ni [3]) [microg/cm2] | mortality (Trichoplusia ni [4]) [%] |
| --- | --- | --- | --- | --- |
| CC(C)CCOc1ccc(OCCC(C)C)cc1 [1,4-DIISOPENTOXYBENZENE] | 44 | – | – | – |
| COc1ccc(OC)cc1 [1,4-DIMETHOXYBENZENE] | 9.9 | – | – | – |
| CCCOc1ccc(OCCC)cc1 [1,4-DIPROPOXYBENZENE] | 96 | 11.8 | 20.3 | 22.6 |
| C=CCOc1ccccc1OCCCC [1-allyloxy-2-butoxybenzene] | 67.8 | 66.7 | 30 | 23.3 |
| C=CCOc1ccccc1OCC [1-allyloxy-2-ethoxybenzene] | 67.8 | 66.7 | 30 | 23.3 |
| C=CCOc1ccccc1OC [1-allyloxy-2-methoxybenzene] | 67.8 | 66.7 | 30 | 23.3 |
| C=CCOc1ccccc1OCCCCC [1-allyloxy-2-pentoxybenzene] | 67.8 | 66.7 | 30 | 23.3 |
| C=CCOc1ccccc1OCCC [1-allyloxy-2-propoxybenzene] | 67.8 | 66.7 | 30 | 23.3 |
| C=CCOc1ccc(OCCCC)cc1 [1-allyloxy-4-butoxybenzene] | 84 | 16.8 | 22.6 | 10 |
| C=CCOc1ccc(OCC)cc1 [1-allyloxy-4-ethoxybenzene] | 82.4 | 5.4 | 27.9 | 10 |
| C=CCOc1ccc(OCCC(C)C)cc1 [1-allyloxy-4-isopentoxybenzene] | 75.1 | 18.8 | 15.7 | 7 |
| C=CCOc1ccc(OC)cc1 [1-allyloxy-4-methoxybenzene] | 82.4 | 5.4 | 27.9 | 10 |
| C=CCOc1ccc(OCCC)cc1 [1-allyloxy-4-propoxybenzene] | 82.4 | 5.4 | 27.9 | 10 |
| CCCCCOc1ccccc1OCCCC [1-butoxy-2-pentoxybenzene] | 98 | 28.7 | 16.8 | 6.7 |
| CCCCOc1cccc(OCC)c1 [1-butyloxy-3-ethoxybenzene] | 84.1 | 25.9 | 14.4 | 30 |
| CCCCOc1cccc(OC)c1 [1-butyloxy-3-methoxybenzene] | 84.1 | 25.9 | 14.4 | 30 |
| CCCCCOc1cccc(OCCCC)c1 [1-butyloxy-3-pentoxybenzene] | 84.1 | 25.9 | 14.4 | 30 |
| CCCCOc1cccc(OCCC)c1 [1-butyloxy-3-propoxybenzene] | 84.1 | 25.9 | 14.4 | 30 |
| CCCCOc1ccc(OCC)cc1 [1-butyloxy-4-ethoxybenzene] | 83.4 | 50.1 | 14.5 | 58.1 |
| CCCCOc1ccc(OC)cc1 [1-butyloxy-4-methoxybenzene] | 83.4 | 50.1 | 14.5 | 58.1 |
| CCCCCOc1ccc(OCCCC)cc1 [1-butyloxy-4-pentoxybenzene] | 83.4 | 50.1 | 14.5 | 58.1 |

| SMILES | Activity (Trichoplusia ni [1]) [%] | Activity (Trichoplusia ni [2]) [%] | DC50 (Trichoplusia ni [3]) [microg/cm2] | mortality (Trichoplusia ni [4]) [%] |
| --- | --- | --- | --- | --- |
| CCCCOc1ccc(OCCC)cc1 [1-butyloxy-4-propoxybenzene] | 83.4 | 50.1 | 14.5 | 58.1 |
| CCCCOc1ccccc1OCC [1-ethoxy-2-butoxybenzene] | 71 | 28.7 | 24.1 | 6.7 |
| CCCCCOc1ccccc1OCC [1-ethoxy-2-pentoxybenzene] | 71 | 28.7 | 24.1 | 6.7 |
| C=CCOc1ccccc1O [1-hydroxy-2-allyloxybenzene] | 31.1 | – | – | – |
| CCCCOc1ccccc1O [1-hydroxy-2-butoxybenzene] | 12 | – | – | – |
| CCOc1ccccc1O [1-hydroxy-2-ethoxybenzene] | -5.3 | – | – | – |
| CCCOc1ccccc1O [1-hydroxy-2-propoxybenzene] | -12 | – | – | – |
| CCOc1cccc(O)c1 [1-hydroxy-3-ethoxybenzene] | -18.7 | – | – | – |
| CC(C)CCOc1cccc(O)c1 [1-hydroxy-3-isopentoxybenzene] | -5.8 | – | – | – |
| COc1cccc(O)c1 [1-hydroxy-3-methoxybenzene] | 44.7 | – | – | – |
| CCCOc1cccc(O)c1 [1-hydroxy-3-propoxybenzene] | 4 | – | – | – |
| CCOc1ccc(O)cc1 [1-hydroxy-4-ethoxybenzene] | 29.8 | – | – | – |
| CC(C)CCOc1ccc(O)cc1 [1-hydroxy-4-isopentoxybenzene] | 29.5 | – | – | – |
| CCCOc1ccc(O)cc1 [1-hydroxy-4-propoxybenzene] | -28 | – | – | – |
| CCCCOc1ccccc1OC [1-methoxy-2-butoxybenzene] | 23.5 | – | – | – |
| CCOc1ccccc1OC [1-methoxy-2-ethoxybenzene] | 23.5 | – | – | – |
| CCCCCOc1ccccc1OC [1-methoxy-2-pentoxybenzene] | 23.5 | – | – | – |
| CCCOc1ccccc1OC [1-methoxy-2-propoxybenzene] | 23.5 | – | – | – |
| COc1ccccc1O [GUAIACOL] | -7.5 | – | – | – |
| COc1ccc(O)cc1 [MEQUINOL] | -26.5 | – | – | – |
